Numbering of substitutions follows the chain as printed.
T1: M1 mAChR (M1/CHO cells) (Rattus norvegicus, UniProt P08482)
T1 sequence (P08482 1-460): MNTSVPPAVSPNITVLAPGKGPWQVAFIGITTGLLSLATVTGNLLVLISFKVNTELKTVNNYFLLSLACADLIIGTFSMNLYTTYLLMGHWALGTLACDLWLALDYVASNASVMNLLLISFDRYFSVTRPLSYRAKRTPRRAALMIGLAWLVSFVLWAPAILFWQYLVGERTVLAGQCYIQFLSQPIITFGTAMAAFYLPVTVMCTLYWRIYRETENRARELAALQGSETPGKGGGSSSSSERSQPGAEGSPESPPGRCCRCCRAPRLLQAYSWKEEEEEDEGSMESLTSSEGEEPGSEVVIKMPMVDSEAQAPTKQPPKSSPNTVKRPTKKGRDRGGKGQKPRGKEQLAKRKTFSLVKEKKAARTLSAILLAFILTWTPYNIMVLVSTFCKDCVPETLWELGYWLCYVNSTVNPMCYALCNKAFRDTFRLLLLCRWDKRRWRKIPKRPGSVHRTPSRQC

T2: M1 mAChR (Homo sapiens, UniProt P11229)
T2 sequence (P11229 1-460): T1 sequence (P08482 1-460) with V5A, S254T, S309P, K320R, G337A, V413I

T3: Y381A mutant M1 mAChR (Homo sapiens, UniProt P11229, Y381A)
T3 sequence (P11229 1-460 Y381A): T1 sequence (P08482 1-460) with V5A, S254T, S309P, K320R, G337A, Y381A, V413I

B1: MT7 (protein, UniProt Q8QGR0 22-86, looked up)
Muscarinic toxin 7: LTCVKSNSIWFPTSEDCPDGQNLCFKRWQYISPRMYDFTRGCAATCPKAEYRDVINCCGTDKCNK

Columns and labels:
[1] = system: NMDAR currents in hippocampal CA1 pyramidal cells; assay type: cell-based
plasma:brain study = assay type: in vivo, Sprauge Dawley rat; conditions: male rats, 10 mg/kg i.p.
[2] = system: pilocarpine-induced seizures; assay: pilocarpine-induced seizures in vivo; design: species or system mice; conditions: pilocarpine 280 mg/kg
M1 mAChR (M1/CHO cells) = target: T1, M1 mAChR (M1/CHO cells); assay: functional cell-based calcium-mobilization assay, M1/CHO cell line; conditions: read-out: M1 IC50
In short: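 Real-time calcium mobilisation in CHO cells expressing M1, with a Z' averaging 0.7. Primary hits from a single-pass library screen were retested in duplicate and counter-screened on mGluR4/CHO cells. IC50 values came from 10-point concentration-response curves run in triplicate, tested in parallel on M4/CHO cells.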

M1 mAChR = target: T2, M1 mAChR; assay: phosphoinositide; assay type: cell-based; conditions: PI hydrolysis, ACh concentration-response curve
In short: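 Phosphoinositide hydrolysis was driven by an ACh concentration-response curve, run with and without several test compound concentrations. Rightward shifts of the ACh curve were fitted by Schild analysis to give a Kd and a slope.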

M2-M5 mAChR = assay: functional mAChR selectivity, M2-M5 reported together; assay type: cell-based, rat
Y381A mutant M1 mAChR = target: T3, Y381A mutant M1 mAChR; assay: mutagenesis experiment, Y381A mutant M1; assay type: cell-based; conditions: wherein ACh loses affinity
M1 receptor versus M2-M5 = conditions: reported for known antagonists, no reference given; cited from earlier work

| Molecule | block of CCh-potentiated NMDA-evoked current ([1]; 10 μM CCh, 5 μM compound) | effect of compound alone on NMDA-evoked current ([1]; compound alone, no CCh) | BrainAUC/PlasmaAUC (plasma:brain study) | seizure count ([2]; compound 10 mg/kg i.p.) | animals that died ([2]; compound 10 mg/kg i.p. after 40 minutes, 2/8 at 24 hours) [%] | IC50 (M1 mAChR (M1/CHO cells)) [nM] | Schild slope (M1 mAChR) | functional selectivity for M1 versus M2-M5 (M2-M5 mAChR; functional) [fold] | IC50 (M2-M5 mAChR; read-out: M2-M5 IC50, functional, one bound for all of M2-M5) [nM] | inhibition of M2-M5 (M2-M5 mAChR; up to 150 μM in some experiments, concentrations solubility limited) | antagonism of M1 mAChR responses in Y381A mutant (Y381A mutant M1 mAChR) | M1 selectivity versus M2-M5 (M1 receptor versus M2-M5) |
| --- | --- | --- | --- | --- | --- | --- | --- | --- | --- | --- | --- | --- |
| O=C(CCNS(=O)(=O)c1cccc2nsnc12)N1CCN(c2ccncc2)CC1 [VU0255035] | completely blocked | no effect | 0.48 | statistically significant effect reducing seizure count | 25 | 130 | 0.90 ± 0.08 | > 75 | > 10000 | little inhibition | right shifted |  |
| B1 |  |  |  |  |  |  |  |  |  |  |  | > 1,000 fold |

Source: article PMC4765323 (Current topics in medicinal chemistry, 2009)
